The list is not random: actives were taken first. Their share in the collection is about 1.2%.
FXIIa inh 1536: blocks human coagulation factor XIIa protease activity; hit rate 0.3% among 220,000; inhibition, % at 5 µM; P00748; purified FXIIa, Boc-QGR-AMC fluorogenic substrate, 2 h; in the data active = inhibition above about 40%;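 note: 0% = enzyme with no compound and 100% = blank without enzyme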
PERK inhibitor: blocks human PERK kinase | CHO PERK-DD fusion, SEAP luminescence translation reporter | Q9NZJ5 | inhibition, % at 5.6 µM | hit rate 0.17% among 220,000 | AID 1416;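 active = inhibition above the mean inhibition of all tested compounds plus 3 SD, set separately per screening campaign, cut at about 2.9% in these data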;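 note: PERK kinase domain activated by AP20187 dimerizer at 100 nM; 0% = DMSO with dimerizer and 100% = rapamycin at 8.4 µM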
Furin inh: human furin inhibition. purified furin, fluorogenic substrate cleavage. inhibition, % at 20 µM or 30 µM. hit rate 0.061% among 220,000. P09958; in the data active = inhibition above about 25%
Target sequence (P09958 108-714 limits assumed): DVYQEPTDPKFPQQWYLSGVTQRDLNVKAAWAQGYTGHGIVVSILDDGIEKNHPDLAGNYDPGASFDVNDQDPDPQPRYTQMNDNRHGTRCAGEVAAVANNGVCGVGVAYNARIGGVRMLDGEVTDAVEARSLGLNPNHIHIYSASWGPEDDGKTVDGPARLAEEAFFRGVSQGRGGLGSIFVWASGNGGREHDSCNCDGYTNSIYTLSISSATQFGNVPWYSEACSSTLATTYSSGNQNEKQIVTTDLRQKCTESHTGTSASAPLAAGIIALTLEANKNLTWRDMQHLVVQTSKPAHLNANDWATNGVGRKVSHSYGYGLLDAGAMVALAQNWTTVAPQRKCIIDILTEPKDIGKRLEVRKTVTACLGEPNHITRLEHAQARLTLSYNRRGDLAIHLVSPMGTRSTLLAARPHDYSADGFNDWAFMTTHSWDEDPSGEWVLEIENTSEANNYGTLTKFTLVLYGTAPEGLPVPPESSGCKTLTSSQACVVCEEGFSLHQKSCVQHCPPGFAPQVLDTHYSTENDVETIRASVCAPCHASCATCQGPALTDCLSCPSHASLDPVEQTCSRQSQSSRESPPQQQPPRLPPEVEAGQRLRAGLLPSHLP
Thrombin inh: blocks human thrombin protease activity | alpha-thrombin, Boc-VPR-AMC fluorogenic substrate cleavage | inhibition, % at 5 µM | hit rate 0.26% among 220,000;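 active = inhibition at or above 40%; inactive = inhibition below 40%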;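 note: 0% = enzyme with no compound and 100% = wells without enzyme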
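System: Human alpha-thrombin protein | Medium: pH 7.5 Tris (50 mM) with NaCl 150 mM, Tween 20 0.05% | Times: Enzyme reaction carried out at room temperature | Detection: AMC fluorescence, 355/460 nm | Evaluation: Percent inhibition scaled between no-compound controls and no-enzyme blanks | Benchmarks: Enzyme without compound as high, wells lacking enzyme as low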
FXIa inh 1536: factor XIa (human) inhibition; purified FXIa, Boc-Glu-Ala-Arg-AMC fluorogenic substrate; P03951; inhibition, % at 5 µM; hit rate 0.14% among 220,000;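 active = inhibition of at least 40%; inactive = inhibition below 40%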;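 note: fluorescence of freed AMC excited at 355 nm; 0% = enzyme without compound and 100% = no enzyme blank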
hK5 inh: kallikrein 5 (human) inhibition. inhibition, % at 5 µM. recombinant hK5, fluorogenic AMC substrate cleavage. Q9Y337. hit rate 0.59% among 210,000;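 active = inhibition of 40% or more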;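 note: 0% = enzyme controls without compound and 100% = no-enzyme blanks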
Numbers without * were called inactive; x = not tested or not shown; ! = not active in a repeat.

SMILES | FXIIa inh 1536 | PERK inhibitor | Furin inh | Thrombin inh | FXIa inh 1536 | hK5 inh
CCn1nc(C)c(CNC(=O)c2cc(COc3ccc(F)cc3Cl)on2)c1C | 43* | -2 | -1 | 29 | 23 | 28
COc1ccc(-c2nc(N)n(C(=O)c3ccco3)n2)cc1 | 26 | 1 | -21 | 16 | 1 | -2
CC(=O)Nc1cccc(Nc2nc(-c3ccccc3F)nc3ccccc23)c1 | 14 | 0 | -2 | -5 | 3 | -6
CCOC(=O)Cn1c(-c2ccccc2)nc2ccccc2c1=O | 14 | 0 | -10 | 2 | 1 | -3
CCN1C(=O)/C(=C\c2ccco2)C(C(=O)OC)=C1C | 43* | 0 | 0 | 3 | 25 | 10
Cc1cc(C)c2[nH]c(=O)c(CN(Cc3nnnn3C3CCCC3)C3CCCCC3)cc2c1 | -5 | 0 | -30 | 3 | -2 | 42*
Cc1cccc(NC(=S)NNC(=O)c2ccco2)c1 | 11 | 3.1* | -14 | -2 | 5 | -166
CCC(=O)N/C(=N/c1nc(C)cc(C)n1)Nc1ccc(OC)cc1 | 4 | 1 | -6 | 51* | 3 | -6
CCOC(=O)C1CCN(C(=O)c2ccc(N(C)S(=O)(=O)c3ccc(OC)cc3)cc2)CC1 | -3 | 1 | -15 | -8 | -4 | x
Cc1[nH]c2ccccc2c1NC(=O)CN1CCN(C(=O)c2ccco2)CC1 | 59* | 0 | -8 | 35 | 38 | 20
CCOC(=O)CSC1=C(C#N)C(c2ccc(Cl)cc2)CC(=O)N1 (stereo not given) | 34 | 0 | -22 | 14 | 6 | 45*
COc1ccc2nc(NC(=O)CSc3nnc(C)n3N)sc2c1 | 3 | 4.7* | -6 | -1 | -9 | -6
O=C(N/N=C/c1coc2ccccc2c1=O)c1cc(O)cc(O)c1 | 9 | 2 | -16 | 6 | 2 | 14
CCOC(=O)C1=C(C)OC(N)=C(C#N)C1c1cc2c(cc1[N+](=O)[O-])OCO2 (stereo not given) | 7 | 1 | -38 | 74* | -2 | -1
CN(C)S(=O)(=O)Oc1ccsc1C(=O)Nc1ccc(C(F)(F)F)cc1 | 3 | 0 | -13 | -2 | -4 | -7
CO/N=C/C(=N\Nc1cc(OC)cc(OC)c1)C(=O)c1ccccc1 | 6 | 1 | -11 | -8 | 0 | 6
COc1ccc(C(=O)NNC2=NCCCCC2)cc1 | 8 | 0 | -26 | -2 | 1 | -1
COc1ccc(-n2ncc3c(NCc4ccco4)ncnc32)cc1 | 17 | 0 | -22 | 1 | 4 | -7
COc1ccc(OC)c(NC(=O)CSc2nnnn2C)c1 | 4 | 0 | -32 | -1 | 12 | -22
CC(C)NC(=O)NC(=O)COC(=O)c1cc[n+]([O-])cc1 | 3 | -1 | -13 | -4 | -2 | -3
COc1ccccc1NC(=O)CSc1nnc(CCC(=O)Nc2ccccc2F)n1C | 12 | 3.9* | -10 | 4 | 6 | 7
CC(C)(C)C(=O)Cn1nnc(-c2ccc(C(F)(F)F)cc2)n1 | 8 | 1 | -11 | 0 | 0 | -3
CCOc1cc(/C=N/n2cnnc2)cc(Br)c1O | 43* | 2 | -6 | 2 | 24 | 6
COc1ccc(CSc2nc(C)cc(C)c2S(C)(=O)=O)cc1 | 28 | 0 | -4 | 9 | 41* | 34
CCOc1ccccc1NC(=O)C1CCCN(S(=O)(=O)c2cccc3cccnc23)C1 (stereo not given) | -3 | -1 | -9 | -9 | -12 | 3
SMILES | FXIIa inh 1536 | PERK inhibitor | Furin inh | Thrombin inh | FXIa inh 1536 | hK5 inh
CCCC(=O)Nc1cccc(Oc2nc(C)cc(C)c2C#N)c1 | 16 | 0 | 37* | -1 | 5 | 3
CC(C)CNC(=O)CN(C1CCCCC1)S(C)(=O)=O | 10 | 1 | -21 | 24 | 3 | 52*
CC(C)c1ccc(NC(=O)C2CCN(S(C)(=O)=O)CC2)cc1 | 15 | 0 | -17 | -3 | 3 | 6
CN1CCN(c2ccc(Cl)cc2NC(=O)/C=C/c2ccc(F)cc2)CC1 | 7 | -1 | -22 | -4 | 0 | 3
Nc1nncn1C(=O)CCCOc1ccccc1 | 24 | 1 | -21 | 23 | 1 | 2
O=C(CCl)Nc1ccccc1C(=O)Nc1ccc2c(c1)OCO2 | 25 | 1 | 0 | 16 | 28 | 42*
